Apaf-1 act: human Apaf-1 activation | AID 489031 | 330,000 tested, 0.31% active | activity change, negative = activation, % at 20 µM | Apaf-1 apoptosome caspase-3 activation, DEVD-Rh110 fluorescence; hits give low values;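 active = activity change at or below -40% at 20 µM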
Target sequence (O14727 whole entry, looked up): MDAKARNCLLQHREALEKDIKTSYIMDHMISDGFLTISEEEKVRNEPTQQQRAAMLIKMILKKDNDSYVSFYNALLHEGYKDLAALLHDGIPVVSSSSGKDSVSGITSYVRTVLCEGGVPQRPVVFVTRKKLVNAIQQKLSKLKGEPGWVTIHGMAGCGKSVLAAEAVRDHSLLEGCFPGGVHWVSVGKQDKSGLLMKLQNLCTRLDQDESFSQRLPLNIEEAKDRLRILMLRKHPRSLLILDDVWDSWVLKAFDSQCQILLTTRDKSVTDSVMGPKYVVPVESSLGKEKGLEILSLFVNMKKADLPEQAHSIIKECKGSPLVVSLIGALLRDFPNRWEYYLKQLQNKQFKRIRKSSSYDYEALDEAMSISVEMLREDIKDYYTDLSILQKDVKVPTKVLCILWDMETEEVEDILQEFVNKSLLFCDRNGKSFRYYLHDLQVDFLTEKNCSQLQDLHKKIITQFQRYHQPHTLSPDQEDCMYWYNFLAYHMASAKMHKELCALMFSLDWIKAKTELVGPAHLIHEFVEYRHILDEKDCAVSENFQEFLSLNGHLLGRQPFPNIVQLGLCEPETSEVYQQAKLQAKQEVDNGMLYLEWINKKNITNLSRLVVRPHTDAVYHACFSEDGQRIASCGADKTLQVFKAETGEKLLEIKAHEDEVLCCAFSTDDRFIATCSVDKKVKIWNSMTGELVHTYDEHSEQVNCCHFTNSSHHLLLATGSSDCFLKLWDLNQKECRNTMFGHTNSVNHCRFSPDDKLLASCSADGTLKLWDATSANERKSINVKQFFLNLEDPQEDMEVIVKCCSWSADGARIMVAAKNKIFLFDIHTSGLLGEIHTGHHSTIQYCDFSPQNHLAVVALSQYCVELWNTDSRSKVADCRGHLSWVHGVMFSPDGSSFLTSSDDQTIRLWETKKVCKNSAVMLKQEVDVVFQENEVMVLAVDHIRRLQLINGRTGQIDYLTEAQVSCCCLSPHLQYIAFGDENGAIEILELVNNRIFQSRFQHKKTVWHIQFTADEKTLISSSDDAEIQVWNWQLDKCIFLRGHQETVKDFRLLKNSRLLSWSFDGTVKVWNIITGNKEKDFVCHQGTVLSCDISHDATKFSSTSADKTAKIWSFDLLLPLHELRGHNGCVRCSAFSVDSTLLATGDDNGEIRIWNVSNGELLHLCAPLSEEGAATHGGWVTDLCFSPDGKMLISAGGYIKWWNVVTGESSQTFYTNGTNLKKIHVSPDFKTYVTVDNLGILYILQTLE
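system = biochemical Apaf-1 apoptosome reconstitution | buffer or medium = 20 mM HEPES pH 7.5 with CHAPS, BSA | also added = dATP and cytochrome c as apoptosome triggers, (Z-DEVD)2-Rh110 substrate | incubation = 30 min compound preincubation and 50 min reaction, both room temperature | measured by = fluorescence, 540 nm emission, 480 nm excitation | read-out basis = Caspase-3 cleavage activity downstream of Apaf-1 activation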
Rh110 interf act: Rh110 signal interference in Apaf-1 activator counter-screen; shares compounds with Apaf-1 act; Rh110 fluorescence interference, quenched caspase reaction, Ex480/Em540; fluorescence interference (activity change), % at 20 µM, hits read low; 980 tested, under 10 active;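 active = mean activity change at or below -40% when tested at 20 µM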
Apaf-1 act conf2: Apaf-1 (human) activation, single-dose confirmed; shares compounds with Apaf-1 act; reconstituted apoptosome caspase-3 activity, DEVD-Rh110 fluorescence; hits give low values; activity change, negative = activation, % at 20 µM; 980 tested, 5% active; AID 504617;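 active = mean activity change at or below -40%, meaning activation of 40% or more, at 20 µM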
Numbers without * were called inactive. Not all results are given here.

How did CCc1ccc(NC(=S)Nc2cccc3cnccc23)cc1 do in these assays?
Apaf-1 act: 88.6

Results for CCOc1cc(/C=C2\C(=O)N(c3ccc(C(N)=O)cc3)N=C2C)ccc1OC(=O)c1cccs1 ?
Apaf-1 act: 93.5

How did CCOC(=O)c1c(C)oc2c1c(C=NCCC(=O)O)c(O)c1ccccc12 do in these assays?
Apaf-1 act: 81.0

Results for Cn1c(SCC(=O)n2c3c(c4ccccc42)CCCC3)nnc1-c1ccccc1 ?
Apaf-1 act: 43.2

How did COCCn1c(N)c(C(=O)NCC2CCCO2)c2nc3ccccc3nc21 (stereo unspecified) do in these assays?
Apaf-1 act: 75.1

What do the screens show for `CCOc1cccc2sc(N(CCCN(C)C)C(=O)c3ccc(S(=O)(=O)N4CCc5ccccc5C4)cc3)nc12`?
Apaf-1 act: 61.7

How did C=CCC[C@@H](Cc1ccc(F)cc1)C(=O)OC[C@@H]1CCCN1C(=O)[C@@H](CC=C)CC(=O)N(CCO)Cc1ccccc1 do in these assays?
Apaf-1 act: 48.2

What do the screens show for `O=C(O)c1cc(O)c2c(c1)[C@H]([C@H]1c3cc(C(=O)O)cc(O)c3C(=O)c3c(O[C@@H]4O[C@H](CO)[C@@H](O)[C@H](O)[C@H]4O)cccc31)c1cccc(OC3O[C@H](CO)[C@@H](O)[C@H](O)[C@H]3O)c1C2=O` (stereo partly specified)?
Apaf-1 act: 88.9

What do the screens show for `O=C(CCC1CCCCC1)NCCN1C2=NC[C@@H](Cc3ccccc3)N2C[C@H]1Cc1ccc(O)cc1`?
Apaf-1 act: 45.1

Results for Cc1cc(SCC(=O)N/N=C/c2ccc(O)c(O)c2O)c(C)cc1Br ?
Apaf-1 act: 48.9

How did COc1ccc2ccccc2c1C1CC(=O)N2CN(Cc3ccco3)CSC2=C1C#N (stereo unspecified) do in these assays?
Apaf-1 act: 51.7

Results for C/C(=N/NC(=O)Cc1cc(=O)[nH][nH]1)c1ccc([N+](=O)[O-])cc1 ?
Apaf-1 act: 54.9

What do the screens show for `CCn1c2ccccc2c2c3ncc4cccn4c3ccc21`?
Apaf-1 act: 61.7

How did O=C(N/N=C/c1cn(-c2ccccc2)nc1-c1cccnc1)c1ccccc1 do in these assays?
Apaf-1 act: -51.6*; Rh110 interf act: -0.2; Apaf-1 act conf2: 16.3

How did Cc1ccc(C)c(NC(=O)CN(C)C(=O)c2cccc(S(=O)(=O)N3CCN(Cc4ccccc4)CC3)c2)c1 do in these assays?
Apaf-1 act: 41.0

Results for N#Cc1ccc(C23CC4(C2)[C@H](CN(Cc2ccc(-c5ccccc5)cc2)[C@@H]4c2ccccc2)C3c2ccc(C(F)(F)F)cc2)cc1 (stereo partly specified) ?
Apaf-1 act: 44.8

What do the screens show for `O=C(c1ccc(S(=O)(=O)N2CCCC2)cc1)N(c1ccccc1)C1C=CS(=O)(=O)C1` (stereo unspecified)?
Apaf-1 act: -56.1*; Rh110 interf act: 4.7; Apaf-1 act conf2: 10.0

How did CC1OC(Nc2cccc3ccccc23)C(O)C(O)C1O (stereo unspecified) do in these assays?
Apaf-1 act: 96.1

How did CC1(C)C=C2C(=NN(c3ccccc3)C(N)=C2C#N)CO1 do in these assays?
Apaf-1 act: 47.4

What do the screens show for `COc1ccc(C(=O)N(CCc2ccccc2)Cc2ccccc2)cc1S(=O)(=O)N1CCOCC1`?
Apaf-1 act: 45.0

Results for CCOc1ccc(S(=O)(=O)N2CCc3ccccc3C2)cc1 ?
Apaf-1 act: -120.1*; Rh110 interf act: -4.6; Apaf-1 act conf2: 11.9

How did CC1=NN(c2ccccc2)C(=O)/C1=C\c1cn(CCC#N)nc1-c1ccc(Cl)cc1 do in these assays?
Apaf-1 act: 79.8

How did O=C(OCC(=O)N1CCC(c2ccccc2)=N1)c1ccc([N+](=O)[O-])s1 do in these assays?
Apaf-1 act: 51.6

How did O=C(O)CCCN1C(=O)/C(=C/c2ccc(-c3nc4ccccc4s3)o2)SC1=S do in these assays?
Apaf-1 act: -405.6*; Rh110 interf act: 10.7; Apaf-1 act conf2: -22.9

What do the screens show for `CS(=O)(=O)N(CC(=O)N1CCN(c2ccccc2)CC1)c1ccccc1Cl`?
Apaf-1 act: -163.9*; Rh110 interf act: 3.7; Apaf-1 act conf2: 10.8

How did CC(C)CCOc1ccc(C(CC(N)=O)C(=O)O)cc1 (stereo unspecified) do in these assays?
Apaf-1 act: -41.3*; Rh110 interf act: 12.9; Apaf-1 act conf2: 14.8

How did COc1cc(S(=O)(=O)Nc2ccccc2)ccc1NC=O do in these assays?
Apaf-1 act: -48.9*; Rh110 interf act: -2.5; Apaf-1 act conf2: 11.0

Results for Cc1cc(-c2ccccc2C(=O)NC2CCCCC2)on1 ?
Apaf-1 act: -148.5*; Rh110 interf act: 9.3; Apaf-1 act conf2: 7.6

What do the screens show for `CC(=O)c1c(C)[nH]c(C(=O)CSc2ccc(F)cc2)c1C`?
Apaf-1 act: -212.7*; Rh110 interf act: 4.7; Apaf-1 act conf2: 5.4

How did COc1ccc2nc(C)cc(N/N=C/c3ccc(F)cc3)c2c1 do in these assays?
Apaf-1 act: 49.6

Results for Cc1[nH]c(=O)[nH]c(=O)c1S(=O)(=O)Nc1ccc(F)cc1F ?
Apaf-1 act: -264.5*; Rh110 interf act: 4.3; Apaf-1 act conf2: 6.6

What do the screens show for `CC1CCCC(NC(=O)COC(=O)c2ccc([N+](=O)[O-])s2)C1C` (stereo unspecified)?
Apaf-1 act: 41.5

Results for CCCCN(CCCC)C(=S)N/N=C/c1c(C)[nH]n(-c2ccccc2)c1=O ?
Apaf-1 act: 57.3

Results for O=C1Cc2cc([N+](=O)[O-])ccc2N1c1c(Cl)cccc1Cl ?
Apaf-1 act: 43.2

Results for CCCCN(C(=O)c1cccc(S(=O)(=O)N2CCOCC2)c1)c1c(N)n(CCC)c(=O)[nH]c1=O ?
Apaf-1 act: -84.0*; Rh110 interf act: 0.2; Apaf-1 act conf2: 4.6

What do the screens show for `CC(C(=O)NC(=O)NC1CCCCC1)N(C)CC(=O)Nc1ccc(F)c(F)c1F` (stereo unspecified)?
Apaf-1 act: 46.2

How did CC(C)(C)c1ccc(OCCOc2ccc(C(C)(C)C)cc2NC=O)c(NC=O)c1 do in these assays?
Apaf-1 act: 41.3

Results for S=C(Nc1ccc2nsnc2c1)N1CCCCCC1 ?
Apaf-1 act: 92.6

How did CCCOc1ccc(N)cc1N do in these assays?
Apaf-1 act: 91.0

Results for Cc1ccc(C(=O)NC(C(=O)Nc2ccccc2)c2ccccc2)cc1 (stereo unspecified) ?
Apaf-1 act: -54.7*; Rh110 interf act: 8.2; Apaf-1 act conf2: 15.0

Results for O=C(Nc1ccc(-c2nc3ccc(NC(=O)c4cccs4)cc3[nH]2)cc1)c1cccs1 ?
Apaf-1 act: 68.9

What do the screens show for `COc1ccc(Cl)cc1C(=O)OCC(=O)NC1CCCC(C)C1C` (stereo unspecified)?
Apaf-1 act: -41.4*; Rh110 interf act: 11.9; Apaf-1 act conf2: 15.5

How did CCC(C)(C)c1ccc(OCCCC[n+]2ccc(C)cc2)c(C(C)(C)CC)c1 do in these assays?
Apaf-1 act: 48.4

How did CCOc1ccc(Cc2nnc(SCC(=O)Nc3ccc(C(C)=O)cc3)[nH]c2=O)cc1 do in these assays?
Apaf-1 act: -416.1*; Rh110 interf act: 8.3; Apaf-1 act conf2: 21.6

Results for CN(Cc1ccccc1)c1oc(-c2ccco2)nc1C#N ?
Apaf-1 act: 40.9

How did COc1ccc(CCNC(=O)COC(=O)c2cccs2)cc1OC do in these assays?
Apaf-1 act: -163.2*; Rh110 interf act: 19.3; Apaf-1 act conf2: 16.3

Source: PubChem
